Experimental data: paper PMC3579501 (Transplantation, 2011)
Values joined by “and” are separate entries in the source; they are usually repeats but may differ in a detail not shown here. Identical values can stand only once. Like-named read-outs stand apart in the source and are kept apart here. Marks after values point to notes of the source that are not given here.

Assays:
[1] = type: in vivo, human
Outline: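 Adult kidney or kidney-pancreas recipients on tacrolimus with mycophenolate and steroids, with or without induction. Whole-blood troughs were drawn before an oral dose: two per week in weeks 1–8 and two per month in months 3–6. Measurement was mostly by LC-MS. Doses were adjusted to center targets, generally 8–12 ng/mL (months 0–3) and 6–10 ng/mL (months 4–6). Dose-normalized trough = trough/daily dose (mg/kg). AA and non-AA were compared by Wilcoxon-Mann-Whitney.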

[2] = type: in vivo, human; remark: listed apart in the source
Outline: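 Log of trough (ng/mL) divided by total daily dose (mg/kg), from up to 24 troughs per patient over 6 months, fitted by general linear model. Time posttransplant (1–24) was categorical, with a covariance structure for repeated measures. Clinical factors were retained at backward-selection F-test p<0.15. Variants were tested one at a time (additive model, Toeplitz covariance), adjusted for center and retained factors. Significance was set at FDR 20%, effective m=2110.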

[3] = type: in vivo, human; remark: listed apart in the source
Outline: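 Uses the first log-transformed dose-normalized trough, taken within 4 days posttransplant. Variants and clinical factors were analysed by multiple linear regression with stepwise variable selection. Effect estimates and standard errors were taken from the final model. Age was mean-centered at 50.2 years. Center p-value is from the overall F-test.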

[4] = system: CYP3A5; details: cited from earlier work
[5] = cited from earlier work
[6] = CYP3A5*3/*3 compared to *1/*1 or *1/*3; cited from earlier work
[7] = African American (n=144), over the first 6 months
[8] = nonAfrican American (n=551), over the first 6 months

C=CC[C@@H]1/C=C(\C)C[C@H](C)C[C@H](OC)[C@H]2O[C@@](O)(C(=O)C(=O)N3CCCC[C@H]3C(=O)O[C@H](/C(C)=C/[C@@H]3CC[C@@H](O)[C@H](OC)C3)[C@H](C)[C@@H](O)CC1=O)[C@H](C)C[C@@H]2OC [tacrolimus, Tacrolimus]
Median trough ([1]; AAs, remained despite 60% higher doses (Figure 1)): < 8 ng/mL
Trough concentration, median (interquartile range) [1, 7]: 6.2 (4.4–8.4) ^d ng/mL
Trough dose-normalized, median (interquartile range) [1, 7]: 68.3 (46.1–103.6) ^d ng/ml per mg/kg/day
Subjects with first trough <8 ng/mL ([1]; African Americans): 96.6%
First trough concentration (week one posttransplant), median (interquartile range) ([1]; African Americans, daily dose 4.0 (4.0–5.0) mg/day): 2.1 (1.2–3.5) ng/mL
Dose-normalized trough, median (interquartile range) ([1]; CYP3A5*1/*1 genotype): 54.3(37.9–80.3) ng/mL per mg/kg
Trough concentration, median (interquartile range) ([1]; CYP3A5 *1/*1 genotype (rs776746)): 5.8(4.1–7.9) ng/mL
Dose-normalized trough, median (interquartile range) ([1]; CYP3A5 *1/*3 genotype): 77.8(53.1–114.6) ng/mL per mg/kg
Trough concentration, median (interquartile range) ([1]; CYP3A5 *1/*3 genotype (rs776746)): 7.1(5.1–9.3) ng/mL
Dose-normalized trough, median (interquartile range) ([1]; CYP3A5 *3/*3 genotype): 141.1(91.7–214.5) ng/mL per mg/kg
Trough concentration, median (interquartile range) ([1]; CYP3A5 *3/*3 genotype (rs776746)): 8.4(6.5–10.5) ng/mL
Trough dose-normalized, median (interquartile range) ([1]; all subjects (n=695), over the first 6 months): 116.5 (70.7–186.3) ng/ml per mg/kg/day
Trough concentration, median (interquartile range) ([1]; all subjects (n=695), over the first 6 months, whole blood, oral dosing): 7.9 (5.9–10.1) ng/mL
Trough concentration, median (interquartile range) ([1]; center 1, 6 month study period): 9.5 (8.0–11.4) ng/mL
Trough concentration, median (interquartile range) ([1]; center 2, 6 month study period): 10.5 (7.4–13.0) ng/mL
Trough concentration, median (interquartile range) ([1]; center 3, 6 month study period): 7.9 (6.1–10.1) ng/mL
Trough concentration, median (interquartile range) ([1]; center 4, 6 month study period): 9.7 (7.5–12.2) ng/mL
Trough concentration, median (interquartile range) ([1]; center 5, 6 month study period): 8.9 (7.1–10.6) ng/mL
Trough concentration, median (interquartile range) ([1]; center 6, 6 month study period): 9.1 (7.0–11.3) ng/mL
Trough concentration, median (interquartile range) ([1]; center 7, 6 month study period): 6.6 (4.7–8.7) ng/mL
First trough concentration ([1]; measured within 4 days after transplantation, in most subjects): < 5 ng/mL
Troughs achieved ([1]; non-AA group, quickly achieved (Figure 1)): > 8 ng/mL
Subjects with first trough <8 ng/mL ([1]; non-African Americans): 73.9%
First trough concentration (week one posttransplant), median (interquartile range) ([1]; non-African Americans, daily dose 4.0 [4.0–6.0] mg/day): 5.0 [3.1–8.2] ng/mL and 5.0 (3.1–8.2) ng/mL
Trough concentration, median (interquartile range) [1, 8]: 8.3 (6.4–10.4) ng/mL
Trough dose-normalized, median (interquartile range) [1, 8]: 131.4 (83.0–201.8) ng/ml per mg/kg/day
Median trough lower in AA than in non-AA recipients ([1]; over the 6 month study period, AAs on 60% higher median daily dose): 2.1 ng/mL
Reduction in log transformed dose-normalized trough ([2]; AA race relative to non-AAs): 0.04
Increase in dose-normalized trough ([2]; CYP3A4 (rs7801671, rs12114000, rs2687117), CYP3A7 (rs2687080, rs776740), CYP3A5 (rs10264272) variants, adjusted for rs776746): 20–32%
Increase in log transformed dose-normalized troughs ([2]; calcium channel blocker (CCB) use): 0.03
Increase in log transformed dose-normalized troughs ([2]; diabetes): 0.12
Increase in log transformed dose-normalized troughs ([2]; male gender): 0.17
Reduction in log transformed dose-normalized troughs ([2]; one A allele (CYP3A5*1, rs776746)): 36%
Effect on log transformed dose-normalized troughs (estimate ± SE) ([2]; one A allele (CYP3A5*1, rs776746), adjusted for clinical factors): −0.44±0.03
Increase in log transformed dose-normalized troughs ([2]; one allele of CYP3A4 (rs7801671, rs12114000, rs2687117), CYP3A7 (rs2687080, rs776740), CYP3A5 (rs10264272) variants, adjusted for rs776746): 0.18–0.28
Reduction in log transformed dose-normalized troughs ([2]; two A alleles (CYP3A5*1, rs776746)): 59%
Effect on log transformed dose-normalized first trough (Estimate ± SE) ([3]; African American subjects only, Diabetes): 0.45 ± 0.12
Effect on log transformed dose-normalized first trough (Estimate ± SE) ([3]; African American subjects only, rs776746 (CYP3A5)): −0.25 ± 0.08
Effect on log transformed dose-normalized first trough (Estimate ± SE) ([3]; African American subjects only, rs2072374 (CNAP1)): −0.45 ± 0.17
Effect on log transformed dose-normalized first trough (Estimate ± SE) ([3]; African American subjects only, rs2239393 (COMT)): −0.19 ± 0.08
Effect on log transformed dose-normalized first trough (Estimate ± SE) ([3]; African American subjects only, rs2280789 (CCL5)): 0.23 ± 0.10
Effect on log transformed dose-normalized first trough (Estimate ± SE) ([3]; African American subjects only, rs2288648 (FASTK)): −0.41 ± 0.17
Effect on log transformed dose-normalized first trough (Estimate ± SE) ([3]; African American subjects only, rs3136228 (MSH6)): −0.20 ± 0.08
Effect on log transformed dose-normalized first trough (Estimate ± SE) ([3]; African American subjects only, rs12114000 (CYP3A4)): 0.38 ± 0.11
Effect on log transformed dose-normalized first trough (Estimate ± SE) ([3]; Non-African American subjects only, Age in years, mean-centered at 50.2 years): 0.010 ± 0.002
Effect on log transformed dose-normalized first trough (Estimate ± SE) ([3]; Non-African American subjects only, Diabetes): 0.21 ± 0.06
Effect on log transformed dose-normalized first trough (Estimate ± SE) ([3]; Non-African American subjects only, rs4926 (SERPING1)): −0.12 ± 0.04
Effect on log transformed dose-normalized first trough (Estimate ± SE) ([3]; Non-African American subjects only, rs17567 (EPS15)): 0.12 ± 0.05
Effect on log transformed dose-normalized first trough (Estimate ± SE) ([3]; Non-African American subjects only, rs776746 (CYP3A5)): −0.31 ± 0.07
Effect on log transformed dose-normalized first trough (Estimate ± SE) ([3]; Non-African American subjects only, rs1800822 (FMO3)): 0.20 ± 0.09
Effect on log transformed dose-normalized first trough (Estimate ± SE) ([3]; Non-African American subjects only, rs2239393 (COMT)): −0.07 ± 0.04
Effect on log transformed dose-normalized first trough (Estimate ± SE) ([3]; Non-African American subjects only, rs2608555 (GAN)): 0.17 ± 0.04
Effect on log transformed dose-normalized first trough (Estimate ± SE) ([3]; Non-African American subjects only, rs3135506 (APOA5)): −0.23 ± 0.08
Effect on log transformed dose-normalized first trough (Estimate ± SE) ([3]; Non-African American subjects only, rs3734354 (SIM1)): 0.20 ± 0.06
Effect on log transformed dose-normalized first trough (Estimate ± SE) ([3]; all subjects model, Age in years, mean-centered at 50.2 years): 0.008 ± 0.002
Effect on log transformed dose-normalized first trough (Estimate ± SE) ([3]; all subjects model, Diabetes): 0.23 ± 0.05
Effect on log transformed dose-normalized first trough (Estimate ± SE) ([3]; all subjects model, rs3448 (GPX1)): 0.07 ± 0.04
Effect on log transformed dose-normalized first trough (Estimate ± SE) ([3]; all subjects model, rs4926 (SERPING1)): −0.09 ± 0.04
Effect on log transformed dose-normalized first trough (Estimate ± SE) ([3]; all subjects model, rs13321 (TNC)): 0.06 ± 0.04
Effect on log transformed dose-normalized first trough (Estimate ± SE) ([3]; all subjects model, rs17567 (EPS15)): 0.10 ± 0.04
Effect on log transformed dose-normalized first trough (Estimate ± SE) ([3]; all subjects model, rs776746 (CYP3A5)): −0.33 ± 0.05
Effect on log transformed dose-normalized first trough (Estimate ± SE) ([3]; all subjects model, rs2072374 (CNAP1)): −0.08 ± 0.04
Effect on log transformed dose-normalized first trough (Estimate ± SE) ([3]; all subjects model, rs2239393 (COMT)): −0.28 ± 0.08
Effect on log transformed dose-normalized first trough (Estimate ± SE) ([3]; all subjects model, rs2608555 (GAN)): 0.15 ± 0.04
Effect on log transformed dose-normalized first trough (Estimate ± SE) ([3]; all subjects model, rs2687117 (CYP3A4)): 0.26 ± 0.08
Effect on log transformed dose-normalized first trough (Estimate ± SE) ([3]; all subjects model, rs3135506 (APOA5)): −0.23 ± 0.07
Effect on log transformed dose-normalized first trough (Estimate ± SE) ([3]; all subjects model, rs3734354 (SIM1)): 0.19 ± 0.06
Effect on log transformed dose-normalized first trough (Estimate ± SE) ([3]; all subjects model, rs4646312 (COMT)): 0.22 ± 0.08
Fraction metabolized through CYP3A5 ([4]; hepatic enzymes from CYP3A5*1 allele carriers): 60%
Intrinsic tacrolimus clearance of CYP3A5 enzyme relative to CYP3A4 ([4]; in vitro): twice
Subjects achieving the trough target ([5]; control group): 29.1%
Subjects achieving the trough target ([5]; genotype adapted dosing): 43.2%
Intersubject pharmacokinetic variability in area under the curve, higher [6]: 41.1%
